SMILES strings stand for the structures. Values without a mark were called inactive. The source made the active and inactive calls.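 Rule for the calls: active = growth inhibition above 25% in both replicates, a cutoff set 3 SD above the mean; inconclusive = above 25% in only one replicate; inactive = the rest.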

The assay can be described thus: S. cerevisiae growth inhibition in permissive medium (OD615), pilot counter-assay for S. cerevisiae lifespan shortening project, permissive growth control (AID 705). To be noted: OD615, 24 h, at 10 µM, stronger effect = higher value. In outline: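 Test system: Saccharomyces cerevisiae strain carrying genetically modified DeaD replicative-lifespan system; buffer or medium: SC raffinose/galactose permissive medium; dosing: one dose 10 µM, DMSO 0.25% final; times: 24 h exposure, 30 °C; measured by: OD at 615 nm; read-out basis: growth inhibition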
In the case of `O=C1CCCC2=C1C(c1cccnc1)Nc1ccccc1N2` (configuration not stated), the growth inhibition was -12.3%.

Regarding `CCCOC(=O)COc1cc(C)cc2oc(=O)c3c(c12)CCC3`, the growth inhibition was -10.1%. With `COc1cccc(OCC(=O)N2CCN(C)CC2)c1`, the growth inhibition was 5.64%.

Take `CCc1sc(C(=O)N2CCC3(CC2)OCCO3)cc1Br`: the growth inhibition was -7.48%. `COc1cc2c(cc1OC)-c1c(OC)c(OC)cc3c1C(C2)N(C)CC3` (configuration not stated): the growth inhibition is -13.1%. Regarding `CCOC(=O)c1cncn1C(C)c1ccccc1` (configuration not stated), the growth inhibition is -15.6%. As to `CN1C(=O)C(Cc2cccs2)C(=O)N(C)C1=O`, the growth inhibition was -5.75%. To `O/N=C/c1c[nH]c2ccccc12` belongs 4.87%; to `C=C(C)c1cccc(C(C)(C)NC(=O)NC2CN3CCC2CC3)c1` (configuration not stated), -5.2%; to `Nc1ccc(S(=O)(=O)N2CC3CC(C2)c2cccc(=O)n2C3)cc1` (configuration not stated), 1.94%. Regarding `CCCCCCn1c(=O)c(C(=O)Nc2ccncc2)c(O)c2ccccc21`, the growth inhibition is 93.5% (active). `CCCCCP(=O)(O)c1ccccc1`: the growth inhibition is -5.12%.

Turning to `CN1CCN(c2ccc(NC(=O)C(C)(C)C)cc2)CC1`, the growth inhibition was -17.9%. In the case of `CCCOc1ccccc1C1SCC(=O)Nc2c1c(=O)[nH]n2C(C)CCC` (configuration not stated), the growth inhibition is -9.65%.

As for `CC(C)CC1C(C#N)=C(N)Oc2c1c(=O)oc1ccccc21` (configuration not stated), the growth inhibition was -12.7%.

Turning to `CC12CN3CC(C)(CN(C1)C3c1cccnc1)C2=O` (configuration not stated), the growth inhibition was -9.24%. Under `CN1CCN(CCC(C#N)(c2ccccc2)c2ccccc2)CC1` stands -19.9%; under `CCOC(=O)c1c(C)c(P(=S)(N2CCOCC2)N2CCOCC2)n(C)c1C`, -22.4%; under `O=C(Cc1ccc(Br)cc1)N1CCN(Cc2ccccc2)CC1`, -2.42%. Take `Cc1ccc2c(c1)C1CN(C)CCC1N2C(=O)Cn1nnc(-c2ccccc2F)n1` (configuration not stated): the growth inhibition is 6.06%. To `COc1ccc(C2C(C(=O)N3CCC4(CC3)OCCO4)CC(=O)N2c2ccc(OC)cc2)cc1` (configuration not stated) belongs -8.58%; to `Clc1cccc(CN2CCCCC2c2cccnc2)c1` (configuration not stated), -8.37%.

For the compound `C=Cn1ccnc1P(=S)(c1ccn(C)c1)c1nccn1C=C`, the growth inhibition is -2.8%. `Cc1nn(C2CCOC(C)(C)C2)c2c1C(c1ccc3c(c1)OCO3)SCC(=O)N2` (configuration not stated): the growth inhibition is 7.63%. As to `COCCOC(=O)C1=C(N)OC(C)=C(C(=O)OC)C12C(=O)Nc1ccccc12` (configuration not stated), the growth inhibition was -5.22%.

On to `O=C(CN1CC(c2ccccc2)CC1=O)NCc1ccc(F)cc1` (configuration not stated), for which the growth inhibition is -10.3%. As for `O=c1c2ccccc2nc(-c2cccs2)n1-c1cnccn1`, the growth inhibition was -10.5%.

On to `COc1ccc(CC2C(=O)NC(=O)N(c3ccccc3)C2=O)c(OC)c1` (configuration not stated), for which the growth inhibition is -13.5%. As to `CC1(C)CC(n2[nH]c(=O)c3c2NC(=O)CSC3c2ccc(F)cc2)CCO1` (configuration not stated), the growth inhibition is -12.3%. To `Cc1cc(OCC(=O)NC2CCS(=O)(=O)C2)c2c3c(c(=O)oc2c1)CCC3` (configuration not stated) belongs -13.3%; to `COc1cc(C2SCC(=O)Nc3c2c(=O)[nH]n3C2CCCCCC2)cc(OC)c1OC` (configuration not stated), -22.7%; to `Cc1c(C(=O)N2CCC3(CC2)OCCO3)oc2ccc(S(=O)(=O)N3CCOCC3)cc12`, -9.41%. With `FC(F)(F)/C(=N\P(=S)(N1CCOCC1)N1CCOCC1)N1CCOCC1`, the growth inhibition is 6.63%. `O=C(CN1CCOCC1)c1ccc2cc[nH]c2c1`: the growth inhibition was -10.7%. Consider `Cc1nc2ccc(Cl)cn2c1P(=S)(N1CCOCC1)N1CCOCC1`, for which the growth inhibition is -10.4%. For `COc1cccc(N2C(=O)CC(=O)NC2=O)c1`, the growth inhibition was -5.82%. To `COc1cc2c(cc1OC)C(C(=O)N1CCC3(CC1)OCCO3)C(c1ccccc1F)N(C)C2=O` (configuration not stated) belongs -3.76%.

Values taken from PubChem BioAssay.
